Published values collected from several papers.
Target: Dual specificity tyrosine-phosphorylation-regulated kinase 2 (DYRK2, Homo sapiens, UniProt Q92630)
Observed: enzyme activity
Action: inhibitor
Residues used in one study (Q92630 1-601): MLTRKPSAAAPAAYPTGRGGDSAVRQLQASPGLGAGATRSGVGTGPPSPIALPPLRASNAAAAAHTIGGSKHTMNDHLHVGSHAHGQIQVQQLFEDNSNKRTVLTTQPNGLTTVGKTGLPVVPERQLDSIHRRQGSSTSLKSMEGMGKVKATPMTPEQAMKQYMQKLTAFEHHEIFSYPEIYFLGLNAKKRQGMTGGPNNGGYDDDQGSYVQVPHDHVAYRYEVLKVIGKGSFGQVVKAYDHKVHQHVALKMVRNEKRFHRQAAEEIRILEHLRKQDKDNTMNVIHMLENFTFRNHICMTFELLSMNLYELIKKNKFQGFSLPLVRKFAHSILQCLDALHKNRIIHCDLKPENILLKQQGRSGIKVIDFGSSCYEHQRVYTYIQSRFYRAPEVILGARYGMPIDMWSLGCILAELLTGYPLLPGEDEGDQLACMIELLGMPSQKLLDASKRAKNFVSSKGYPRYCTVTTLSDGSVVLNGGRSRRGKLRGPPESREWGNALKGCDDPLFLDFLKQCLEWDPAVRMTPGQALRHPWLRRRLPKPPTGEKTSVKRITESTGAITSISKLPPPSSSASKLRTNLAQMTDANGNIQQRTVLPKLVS

method | tested at | remaining activity [%] | Structure (SMILES)
radiometric | 1 µM | 19 | COc1cccc(CCNc2nc3cc(C(=O)O)ccc3c3cnccc23)c1
 | 10 µM | 39 | Nc1nc(NC2CCCCC2)sc1C(=O)c1ccccc1
radiometric | 1 µM | 11 | O=C(O)c1ccc2c(c1)nc(Nc1ccc(Cl)cc1)c1ccncc12
 | 1 µM | 59.7 | CC(C)(O)[C@H]1CC[C@H](Nc2ccc3ncc(-c4cccc(C(F)(F)F)c4)n3n2)CC1
 | 5 µM | 88.2 | O=C(Nc1cnn(-c2csc(C(=O)NC3COC3)c2)c1)Nc1ccccc1Cl
radiometric | 1 µM | 11 | N#Cc1cccc(Nc2nc3cc(C(=O)O)ccc3c3cnccc23)c1
 | 10 µM | 79 | Cn1c(=O)n(-c2ccc(C(C)(C)C#N)cc2)c2c3cc(-c4cnc5ccccc5c4)ccc3ncc21
 | 23.5 nM | 80 | Cc1ccc(C(=O)Nc2ccc(CN3CCN(C)CC3)c(C(F)(F)F)c2)cc1C#Cc1cnc2cccnn12
radiometric | 1 µM | 30 | Cc1cnc(NC2CCOCC2)nc1-n1cnc(C(=O)NC(CN)c2cc(F)cc(Cl)c2)c1 (stereo not drawn)
radiometric | 1 µM | 17 | O=C(O)c1ccc2c(c1)nc(NCCc1cccc(F)c1)c1ccncc12
 | 5 µM | 93.6 | O=C(Nc1cnn(-c2csc(C(=O)NC3COC3)c2)c1)Nc1c(F)cccc1Cl
radiometric | 10 µM | 100 | COc1cc(Nc2cnc(C#N)c(O[C@H](C)CN(C)C)n2)ncc1-c1cnn(C)c1
